Published values gathered from unrelated publications.
Each line is one published result; the experiments were not run side by side.
Target: SNF-related serine/threonine-protein kinase (SNRK, Homo sapiens, UniProt Q9NRH2)
Sequence (Q9NRH2 1-765, as in one of the studies): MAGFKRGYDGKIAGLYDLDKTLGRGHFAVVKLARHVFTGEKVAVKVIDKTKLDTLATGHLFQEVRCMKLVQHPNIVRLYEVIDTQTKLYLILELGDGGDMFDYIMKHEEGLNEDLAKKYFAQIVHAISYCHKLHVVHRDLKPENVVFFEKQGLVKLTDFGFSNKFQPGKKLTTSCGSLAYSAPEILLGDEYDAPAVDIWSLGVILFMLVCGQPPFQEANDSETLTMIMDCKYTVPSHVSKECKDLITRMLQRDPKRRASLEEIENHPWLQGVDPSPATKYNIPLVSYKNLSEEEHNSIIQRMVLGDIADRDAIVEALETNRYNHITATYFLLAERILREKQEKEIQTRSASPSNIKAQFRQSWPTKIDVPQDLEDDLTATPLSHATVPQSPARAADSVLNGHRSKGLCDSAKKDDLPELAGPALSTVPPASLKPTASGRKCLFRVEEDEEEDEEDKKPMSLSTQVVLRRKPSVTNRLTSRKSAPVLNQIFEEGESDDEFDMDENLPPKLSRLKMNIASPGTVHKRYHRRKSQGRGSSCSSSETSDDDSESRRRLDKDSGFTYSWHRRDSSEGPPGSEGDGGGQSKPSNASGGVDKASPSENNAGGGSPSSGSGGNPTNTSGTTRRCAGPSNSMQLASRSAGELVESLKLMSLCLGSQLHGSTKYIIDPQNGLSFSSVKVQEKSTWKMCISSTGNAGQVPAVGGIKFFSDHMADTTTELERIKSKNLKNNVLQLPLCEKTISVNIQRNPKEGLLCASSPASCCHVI

SMILES	observed	technique	tested at	remaining binding [%]
COc1ccnn2ncc(-c3ccnc(N(C)C)n3)c12	binding	–	1 µM	93
FC(F)(F)Oc1cccc(-c2cnc3ccc(-c4ccncc4)nn23)c1	binding	competition with immobilised ligand	5 µM	71
C[C@H]1CCN(c2nccc(-c3cnn4ncccc34)n2)C1	binding	–	1 µM	81
Cc1cnc(Nc2ccc(C(=O)N3CCC(N4CCCC4)CC3)cc2)nc1-c1cc2ccccc2s1	binding	competition with immobilised ligand	1 µM	100
Cc1cnn2ncc(-c3ccnc(N(C)C)n3)c2c1	binding	–	1 µM	79
CCN1CCN(Cc2ccc(C(=O)Nc3ccc(C)c(Oc4ccc5c(c4)CC(=O)N5)c3)cc2C(F)(F)F)CC1	binding	competition with immobilised ligand	1 µM	98
COc1ccc2c(c1)O[C@H](c1ccc(OC)c(OC)c1)C[C@@H]2NC(=O)C1(c2ccc3c(c2)OC(F)(F)O3)CC1	cell-free assay	competition with immobilised ligand	1 µM	92
N[C@H]1CCN(c2nccc(-c3cnn4ncccc34)n2)C1	binding	–	1 µM	100
O=C(c1ccc(Nc2nccc(-c3cc4ccccc4s3)n2)cc1)N1CCC(N2CCCC2)CC1	binding	competition with immobilised ligand	1 µM	100
C=CC(=O)N1CCC(C(=O)NCC(=O)N2CCN(c3nc(-c4cnc(N)nc4C(F)F)nc(N4CCOCC4)n3)CC2)CC1	binding	competition with immobilised ligand	1 µM	99
C[C@H](c1ccnc(Nc2nc3ccc(-c4cc(N(C)C)ncn4)cc3[nH]2)c1)N1CCN(C(=O)CC(F)(F)F)CC1	cell-free assay	competition with immobilised ligand	0.1 µM	100
C[C@@H](c1ccc(-n2cnc3c(N)ncnc32)cc1)N1CCc2nn(C)c(Cc3ccccc3)c2C1=O	binding	competition with immobilised ligand	0.1 µM	98
Nc1ncc2c(n1)-c1c([nH]c3ccc(C#CC4CC4)cc13)CCCC2	binding	competition with immobilised ligand	1 µM	88
CN(CCCC(F)(F)F)c1nccc(-c2cnn3ncccc23)n1	binding	–	1 µM	100
CS(=O)(=O)NCC[C@H](NC(=O)c1cncc2c1cnn2-c1ccc(F)cc1)c1ccnc(S(C)(=O)=O)c1	cell-free assay	competition with immobilised ligand	1 µM	100
CN(c1nccc(-c2cnn3ncccc23)n1)C1CC1	binding	–	1 µM	100
Cc1noc([C@H]2C[C@@H](c3ccc(C(F)(F)F)cc3)CN(C(=O)N3CCS(=O)(=O)C3)C2)n1	cell-free assay	competition with immobilised ligand	1 µM	100
O=C(c1ccc(Nc2ncc(Cl)c(-c3cc4ccccc4s3)n2)cc1)N1CCC(N2CCCC2)CC1	binding	competition with immobilised ligand	1 µM	87
CO[C@@H](C)c1c(Nc2ccc([C@H](N(C)C(=O)C3CCS(=O)(=O)CC3)C(F)(F)F)cc2)cnc2cc(Cl)nn12	cell-free assay	competition with immobilised ligand	1 µM	100
COc1cnc(Nc2cccc(S(N)(=O)=O)c2)nc1N1CCN(c2ccccc2)CC1	binding	competition with immobilised ligand	1 µM	88
CN(c1ccnc(CNc2nc(Nc3ccc4c(c3)CC(=O)N4)ncc2C(F)(F)F)n1)S(C)(=O)=O	cell-free assay	competition with immobilised ligand	1 µM	85
O=C(Nc1c[nH]nc1C(=O)NC1CCNCC1)c1cc(F)cc(F)c1	binding	competition with immobilised ligand	1 µM	97
